Screens: PubChem, several laboratories
An excerpt weighted towards active compounds, which were near 2.3% of everything screened.
PAX8 reporter: PAX8 transcriptional activity inhibition; RMG-I TPO-luciferase reporter, SteadyGlo, 24 h; inhibition, % at 12.6 µM; actives 1.2% (n = 360,000); AID 652154;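 active = mean replicate inhibition at least 60% with every replicate also reaching 60%; inconclusive = only one of the two criteria is met; inactive = mean below 60% and not all replicates reaching 60%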;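 also: luciferase light reporting Pax8 driven TPO promoter activity; plate controls were median of neutral control wells for no effect and mitoxantrone controls for full effect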
Rtt109 Vps75: inhibitors of Candida albicans Rtt109/Vps75 histone acetyltransferase | purified Rtt109/Vps75, ThioGlo CoA-SH fluorescence, 4 h | inhibition, % at 34.9 µM | actives 0.16% (n = 330,000) | AID 540336;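 active = inhibition of at least 50% in every replicate; inconclusive = best replicate reaches 50% inhibition but some replicates fall short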
Target sequence (Q5AAJ8 whole entry, looked up): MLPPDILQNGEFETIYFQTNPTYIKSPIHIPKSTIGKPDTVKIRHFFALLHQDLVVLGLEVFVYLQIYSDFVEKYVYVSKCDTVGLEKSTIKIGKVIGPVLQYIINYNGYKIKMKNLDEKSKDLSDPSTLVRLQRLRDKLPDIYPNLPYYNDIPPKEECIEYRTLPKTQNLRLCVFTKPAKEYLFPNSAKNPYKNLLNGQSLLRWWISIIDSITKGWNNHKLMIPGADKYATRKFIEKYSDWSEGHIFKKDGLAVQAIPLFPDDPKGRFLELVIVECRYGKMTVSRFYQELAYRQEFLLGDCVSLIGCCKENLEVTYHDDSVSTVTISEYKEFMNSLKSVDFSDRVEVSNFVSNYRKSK
Arr AP2 block: blocks beta-arrestin peptide binding to AP2 adaptin; FITC-arrestin peptide / GST-AP2 beads, flow cytometry; AP2 beta2 appendage carries R879A mutation; inhibition, % at 10 µM; actives 0.31% (n = 340,000);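 active = inhibition above a set limit, near 3 SD of compounds lacking own fluorescence, cut at about 54% in these data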;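 also: plate controls were DMSO wells for no effect and 5 µM unlabelled arrestin peptide for full effect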
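system = GST-tagged AP2 beta2-adaptin appendage (R879A) on 4 µm glutathione beads | reagent = FITC-labelled arrestin peptide probe, 50 nM final | schedule = compound with beads 12 min RT, then probe 1 h RT | signal = HyperCyt-sampled flow cytometry, FL1 channel, ex 488/em 535 nm | read-out = percent response from loss of bead-bound FITC fluorescence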
Glyco luc inh: N-linked glycosylation inhibition; D54 ERlucT glycosylation luciferase reporter, 24 h; percent of 100 nM tunicamycin response; reporter increase, % at 12.5 µM; actives 0.23% (n = 360,000); AID 588692;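 active = mean luciferase reporter signal, scaled so untreated is 0 and the glycosylation-blocking control 100, at or above a set limit in every replicate; inconclusive = mean reaches the limit but not every replicate does; inactive = mean below the limit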;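 also: luciferase carries N-glycosylation sites so blocking glycosylation raises the light; 0% = median of neutral control wells and 100% = median of 100 nM tunicamycin wells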
Env fusion inh: inhibitors of HIV Env-mediated cell fusion; HeLa-JRFL Env/CEM21 cell fusion, luciferase; inhibition, % at 12.3 µM; actives 1.1% (n = 360,000); AID 651610;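 active = mean replicate inhibition score of at least 50 and every replicate individually at or above 50; inconclusive = only one of the two criteria met; inactive = mean below 50 and not all replicates reaching 50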;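 also: 0% = plate neutral controls and 100% = maraviroc near 300 nM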
PfHsp90 set2: growth inhibition of yeast expressing Plasmodium Hsp90 | S. cerevisiae expressing PfHsp90, BacTiter-Glo ATP, 48 h; yeast lacking PDR1 and PDR3 efflux regulators | inhibition, % at 9.4 µM | actives 0.32% (n = 310,000) | AID 504621;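 active = every replicate shows inhibition above about 80%, whatever the replicate mean, limit read from the data; inconclusive = mean inhibition reaches the set limit but some replicate falls short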;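 also: 0% = DMSO neutral controls and 100% = 20 µM radicicol positive controls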
The depositor's hits bear a star; [ ] = dose if it differs, or a comment.

For O=c1c(Br)c(Br)cnn1-c1ccccc1 the results were PAX8 reporter 107*, Rtt109 Vps75 -1, Arr AP2 block -15, Glyco luc inh -16, Env fusion inh -229 and PfHsp90 set2 -32.
Screening O=C(C[C@H]1CC[C@H](NC(=O)c2ccc3c(c2)OCO3)[C@@H](CO)O1)NCc1ccc(Cl)cc1 returned PAX8 reporter 1 and Env fusion inh -15[16.7 µM].
O=C(NCc1ccc(F)cc1)C(Cc1ccccc1)NS(=O)(=O)c1cccs1 (stereo not drawn) was read as Rtt109 Vps75 3, Arr AP2 block 31, Glyco luc inh 0, Env fusion inh 10 and PfHsp90 set2 -18.
`COc1ccc(/C=N/Nc2cc(C)nc3ccc(Br)cc23)cc1` gave PAX8 reporter 95*, Rtt109 Vps75 -11, Arr AP2 block 3, Glyco luc inh -24, Env fusion inh -14 and PfHsp90 set2 13.
O=C(Oc1c(Cl)cc(Cl)c2cccnc12)c1cccs1 was read as PAX8 reporter 52, Rtt109 Vps75 3, Arr AP2 block 17, Glyco luc inh 8, Env fusion inh 52 and PfHsp90 set2 99*.
C[C@@H]1CN([C@H](C)CO)C(=O)c2c(c3ccccc3n2C)-c2ccccc2CO[C@@H]1CN(C)S(=O)(=O)c1cccc(F)c1 was read as PAX8 reporter -45 and Env fusion inh 95*[16.7 µM].
For NC(=O)c1ccccc1NC(=O)c1ccccc1Cl the results were PAX8 reporter -10, Rtt109 Vps75 -7, Arr AP2 block 4, Glyco luc inh 2, Env fusion inh -30 and PfHsp90 set2 9.
`C[C@@H]1CN([C@@H](C)CO)C(=O)c2cccc(NC(=O)Nc3ccc(F)cc3)c2O[C@H]1CN(C)S(=O)(=O)c1ccc(Cl)cc1` gave PAX8 reporter -13.
`O=C(c1cccnc1)N1CC(=O)N2[C@H](C1)[C@@H](c1ccc(/C=C/c3ccccc3)cc1)[C@@H]2CO` gave PAX8 reporter -20.
For CCCCCCCCCCn1ccc(=N)cc1 the results were PAX8 reporter 83*, Rtt109 Vps75 -1, Arr AP2 block 1, Glyco luc inh 11, Env fusion inh 78* and PfHsp90 set2 -9.
`O=C(Nc1ccc2oc(-c3ccncc3)nc2c1)c1ccc2c(c1)OCCO2` gave PAX8 reporter -3, Rtt109 Vps75 57*, Glyco luc inh 0, Env fusion inh -7 and PfHsp90 set2 -31.
C[C@H]1CCCCO[C@@H](CN(C)Cc2ccncc2)[C@@H](C)CN([C@@H](C)CO)C(=O)c2cc(N(C)C)ccc2O1 was read as PAX8 reporter 8 and Env fusion inh 1[16.7 µM].
For CCOc1ccccc1CNc1ncnc2ccc(-c3c(C)noc3C)cc12 the results were PAX8 reporter 2, Rtt109 Vps75 -4, Arr AP2 block 1, Glyco luc inh 10, Env fusion inh 70* and PfHsp90 set2 2.
`C[C@H]1CCCCO[C@@H](CN(C)Cc2ccccc2)[C@@H](C)CN([C@@H](C)CO)C(=O)c2cc(NC(=O)Nc3ccc(C(F)(F)F)cc3)ccc2O1` gave PAX8 reporter 108* and Env fusion inh 68*[16.7 µM].
`CC1(Cc2ccccc2OC(F)(F)F)C(=O)Nc2ccc(-c3ccsc3)cc21` (stereo not drawn) gave PAX8 reporter 5, Glyco luc inh -5 and Env fusion inh 71*.
C[C@H]1CN([C@@H](C)CO)C(=O)c2cc(NC(=O)Nc3ccc4c(c3)OCO4)ccc2O[C@H]1CN(C)Cc1ccc2c(c1)OCO2 was read as PAX8 reporter 1 and Env fusion inh 12[16.7 µM].
COc1ccccc1S(=O)(=O)N1CC[C@@H]2[C@H]1c1cc(-c3ccc(F)cc3)ccc1N[C@@H]2CO was read as PAX8 reporter 19.
`CC1(C)CC[C@]2(C(=O)O)CC[C@]3(C)C(=CC[C@@H]4[C@@]5(C)CC[C@H](O[C@@H]6O[C@H](C(=O)O)[C@@H](O)[C@H](O[C@@H]7OC[C@H](O)[C@H](O)[C@H]7O)[C@H]6O)C(C)(C)[C@@H]5CC[C@]43C)[C@@H]2C1` gave PAX8 reporter 101*, Rtt109 Vps75 -10, Arr AP2 block 29, Glyco luc inh -7, Env fusion inh -30 and PfHsp90 set2 108*.
Cc1noc(C)c1NC(=O)N[C@@H]1CC[C@H](CC(=O)N2CCCCC2)O[C@H]1CO was read as PAX8 reporter -16 and Env fusion inh -24[16.7 µM].
`CCOC(=O)N1C(=O)[C@@](c2ccc(Cl)cc2)(C(C)C)N1C(=O)OCC` gave PAX8 reporter 69*, Rtt109 Vps75 1, Arr AP2 block 30, Glyco luc inh -4, Env fusion inh -24 and PfHsp90 set2 -16.
C[C@H](O)[C@@H]1C(=O)N2CCc3c([nH]c4cccc(-c5ccccc5)c34)[C@@H]2C[C@@H]1N(C)C(=O)c1ccccc1 was read as PAX8 reporter 9 and Env fusion inh 7.
For CCC(=O)NC(c1cccs1)c1ccc2cccnc2c1O (stereo not drawn) the results were PAX8 reporter 66*, Rtt109 Vps75 4, Arr AP2 block 20, Glyco luc inh -11, Env fusion inh -5 and PfHsp90 set2 114*.
CCc1nc2ccccc2c(C(=O)OCC(=O)Nc2ccc(S(=O)(=O)N3CCOCC3)cc2)c1C was read as Rtt109 Vps75 11, Arr AP2 block 9, Glyco luc inh -3 and PfHsp90 set2 -12.
For CC(=O)Nc1ccc(NC(=O)C(C)OC(=O)c2ccccc2NS(=O)(=O)c2cccs2)cc1 (stereo not drawn) the results were PAX8 reporter 2, Rtt109 Vps75 6, Arr AP2 block 32, Glyco luc inh 2, Env fusion inh -4 and PfHsp90 set2 -34.
Cc1ccc(S(=O)(=O)N(C)C[C@@H]2Oc3ccc(NS(=O)(=O)c4cn(C)cn4)cc3CC(=O)N([C@H](C)CO)C[C@@H]2C)cc1 was read as PAX8 reporter 1 and Env fusion inh -13[16.7 µM].
Screening CCCN(C)C[C@H]1Oc2cc(C#CCC3CCCC3)ccc2S(=O)(=O)N([C@H](C)CO)C[C@H]1C returned PAX8 reporter -13 and Env fusion inh -15[16.7 µM].
C[C@H]1CN([C@@H](C)CO)S(=O)(=O)c2ccc(-c3ccc(F)cc3)cc2O[C@H]1CN(C)Cc1cccc(F)c1 was read as Env fusion inh 62*[16.7 µM].
For CC(=NNc1cc(C)c2cc(C)ccc2n1)c1ccccn1 the results were PAX8 reporter 69* and Env fusion inh -80.
For O=C1CCC(C(=O)OCC(=O)c2ccccc2)N1 (stereo not drawn) the results were PAX8 reporter -11, Rtt109 Vps75 -5, Arr AP2 block -18, Glyco luc inh 0, Env fusion inh -2 and PfHsp90 set2 10.
